This is an account of results in ChEMBL document CHEMBL1128339, “Discovery of 6,11-ethano-12,12-diaryl-6,11-dihydrobenzo[b]quinolizinium cations, a novel class of N-methyl-D-aspartate antagonists” (J Med Chem, 1995).

One data set has as its target Glutamate NMDA receptor. Kind of data set: Binding affinity at TCP site of NMDA receptor was determined in rat brain homogenate by [3H]TCP displacement. The format is tissue-based.
For data set [1], the species on record is Mus musculus. Kind of data set: Inhibitory concentration against NMDA-induced cell death in cultured mouse cortical neurons. In kind it is functional.
Data set [2] is described as follows: LogD value of the compound. In kind it is physicochemical. The conditions noted are these: octanol/water. Summed up:
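LogD is the partition coefficient between octanol and pH 7.4 buffer. It was measured instrumentally by an outside laboratory.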

For data set [3], the system named is Mus musculus. The data set can be described thus: NMDA antagonistic activity was evaluated […] in cultured mouse cortical neurons by patch clamp recordings designed to measure closed state binding to NMDA receptor-ionophore complex. The format is functional.
Data set [4] has as its system Mus musculus. Kind of data set: NMDA antagonistic activity was evaluated […] in cultured mouse cortical neurons by patch clamp recordings designed to measure open state binding to NMDA receptor-ionophore complex. In kind it is functional.
The nature of data set [5]: (§1) Ratio of IC50 value for closed channel binding to that of open channel binding. The format is functional.
The test system of data set [6] is Mus musculus. Kind of data set: NMDA antagonistic activity was evaluated […] in cultured mouse cortical neurons by patch clamp recordings designed to measure closed state binding to NMDA receptor-ionophore complex at 100 uM. In kind it is functional. Summed up: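 Value is the percent inhibition of NMDA-induced current at 100 μM, under closed-channel conditions in mouse cortical neuronal cultures.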

The species entered for data set [7] is Mus musculus. Described as §1. In kind it is functional.
Data set [8] concerns the target Glutamate NMDA receptor (Rattus norvegicus) (UniProt P35439+Q00959+Q00960+Q00961+Q62645+Q8VHN2+Q9R1M7). Kind of data set: Compound at 10 uM was tested for the inhibition of radioligand [3H]TCP binding to TCP site of NMDA receptor in rat brain homogenate. The format is tissue-based.
The test system of a further data set is Rattus norvegicus. Kind of data set: In vivo anti-ischemic activity was evaluated in a rat middle cerebral artery occlusion/ reperfusion model of focal ischemia at a dose of 6 mg/kg/h for 6.5 hr (iv, infusion). The format is functional. Summed up: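 Rats underwent middle cerebral artery occlusion followed by reperfusion (focal ischemia). The drug was given by continuous intravenous infusion. The read-out was reduction in infarct volume (n = 15).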

On to `COc1ccc(C2(c3ccc(OC)cc3)CC3c4ccccc4C2c2cccc[n+]23)cc1` (stereo not drawn), for which the affinity on Glutamate NMDA receptor, expressed as Ki, was 28100 nM.
As to `c1ccc2c(c1)C1CC(c3ccsc3)(c3ccsc3)C2c2cccc[n+]21` (stereo not drawn), the IC50 in the data set listed under Mus musculus [1] is 45 nM. Moreover, on Glutamate NMDA receptor, the Ki came to 1.8 nM.
Turning to `c1ccc(C2(c3ccccc3)CC3c4ccccc4C2c2cccc[n+]23)cc1` (stereo not drawn), half-maximal inhibition in the data set filed under Mus musculus [1] (IC50) was put at 197 nM. This compound also gave an inhibition constant Ki at Glutamate NMDA receptor of 8.2 nM.
For the compound `c1coc(C2(c3ccco3)CC3c4ccccc4C2c2cccc[n+]23)c1` (stereo not drawn), the midpoint of inhibition in the data set listed under Mus musculus [1], the IC50, lay at 36 nM. In addition, the inhibitory constant (Ki) at Glutamate NMDA receptor was 1.9 nM.
`c1ccc2c(c1)C1CC(c3cncs3)(c3cncs3)C2c2cccc[n+]21` (stereo not drawn): the Ki on Glutamate NMDA receptor stood at 120 nM.
On to `c1ccc(C2(N3CCCCC3)CCCCC2)cc1` [PHENCYCLIDINE], for which the pH-dependent lipophilicity (logD) in data set [2] (read-out: logD) was 1.76. Also, the 50% inhibitory concentration (IC50) with Mus musculus [3] turned out to be 13900 nM; in the data set on Mus musculus [4], 270 nM. Further, the Ratio in data set [5] was 51.
In data set [2], `CCOC1(OCC)C2c3ccccc3C([n+]3ccccc32)C1(C)C.[Cl-]` (stereo not drawn) came in with a logD of -4.08. Moreover, the IC50 in the data set on Mus musculus [3] was more than 100000 nM; in the data set with Mus musculus [4], 260 nM. The Inhibition in the data set with Mus musculus [6] was -8.5%. Moreover, the Ratio in the data set filed under Mus musculus [7] is given as more than 384. This compound also registered a Ki on Glutamate NMDA receptor of 5.3 nM.
`Brc1ccc(C2(c3ccc(Br)cc3)CC3c4ccccc4C2c2cccc[n+]23)cc1` (stereo not drawn) returned an inhibition in data set [8] of 22%.
At Glutamate NMDA receptor, `COc1cccc(C2(c3cccc(OC)c3)CC3c4ccccc4C2c2cccc[n+]23)c1` (stereo not drawn) showed a Ki of 41 nM.
For the compound `c1ccc2c(c1)C1CC(c3cc[nH]n3)(c3cc[nH]n3)C2c2cccc[n+]21` (stereo not drawn), the IC50 in the data set listed under Mus musculus [1] worked out at 271 nM. The affinity on Glutamate NMDA receptor corresponds to a Ki of 13 nM.
With `[Cl-].c1ccc2c(c1)C1CC(c3ccoc3)(c3ccoc3)C2c2cccc[n+]21` (stereo not drawn), the pH-dependent lipophilicity (logD) in data set [2] (read-out: logD) was -3.41. Besides, the values for the half-inhibitory concentration (IC50) in the data set filed under Mus musculus [1], in the data set with Mus musculus [3] and with Mus musculus [4] were 39 nM, more than 100000 nM and 140 nM, respectively. In addition, in the data set on Mus musculus [6], the Inhibition worked out at 12%. Besides, the Ratio in the data set filed under Mus musculus [7] is more than 700. On Glutamate NMDA receptor, the inhibition constant (Ki) worked out at 1.8 nM. The same compound registered an inhibition in vivo at 6 mg/kg/h in the data set on Rattus norvegicus of 50%.
As for `c1ccc2c(c1)C1CC(c3nccs3)(c3nccs3)C2c2cccc[n+]21` (stereo not drawn), the Ki at Glutamate NMDA receptor turned out to be 17 nM.
Regarding `c1ccc2c(c1)C1CC(c3ccncc3)(c3ccncc3)C2c2cccc[n+]21` (stereo not drawn), the inhibition in data set [8] stood at 54%.
For the compound `c1csc(C2(c3cccs3)CC3c4ccccc4C2c2cccc[n+]23)c1` (stereo not drawn), half-maximal inhibition in the data set listed under Mus musculus [1] (IC50) required 23 nM. This compound registered a Ki on Glutamate NMDA receptor of 2.1 nM.
`Fc1ccc(C2(c3ccc(F)cc3)CC3c4ccccc4C2c2cccc[n+]23)cc1` (stereo not drawn) came in with an inhibition constant Ki at Glutamate NMDA receptor of 2210 nM.
Regarding `C[C@]12N[C@H](Cc3ccccc31)c1ccccc12` [DIZOCILPINE], the log distribution coefficient (logD) in data set [2] (read-out: logD) stood at 1.79. Besides, the IC50 in the data set listed under Mus musculus [1] was 67 nM; in the data set on Mus musculus [3] it was 5800 nM; with Mus musculus [4], 100 nM.
The compound `c1ccc2c(c1)C1CC(c3cocn3)(c3cocn3)C2c2cccc[n+]21` (stereo not drawn) had an inhibitory constant (Ki) at Glutamate NMDA receptor of 93 nM.
For the compound `c1cncc(C2(c3cccnc3)CC3c4ccccc4C2c2cccc[n+]23)c1` (stereo not drawn), the inhibition constant (Ki) at Glutamate NMDA receptor turned out to be 2270 nM.
Same read-out and setting: then `c1ccc(C2(c3ccccn3)CC3c4ccccc4C2c2cccc[n+]23)nc1` (stereo not drawn), with 8.4 nM.
`Brc1cccc(C2(c3cccc(Br)c3)CC3c4ccccc4C2c2cccc[n+]23)c1` (stereo not drawn): the inhibitory constant (Ki) on Glutamate NMDA receptor was found to be 185 nM.
Take `c1ccc2c(c1)C1CC(c3cc[nH]c3)(c3cc[nH]c3)C2c2cccc[n+]21` (stereo not drawn): in the data set listed under Mus musculus [1], the IC50 was determined as 30 nM. The compound further yielded a Ki at Glutamate NMDA receptor of 3.1 nM.
Consider `Clc1ccc(C2(c3ccc(Cl)cc3)CC3c4ccccc4C2c2cccc[n+]23)cc1` (stereo not drawn), for which, in data set [8], the inhibition was determined as 45%.
For `c1ccc2c(c1)C1CC(c3ncc[nH]3)(c3ncc[nH]3)C2c2cccc[n+]21` (stereo not drawn), the Ki at Glutamate NMDA receptor stood at 1670 nM.
Still for that read-out and setting: then `Clc1cccc(C2(c3cccc(Cl)c3)CC3c4ccccc4C2c2cccc[n+]23)c1` (stereo not drawn), with 104 nM.
